LEDGF integ inh: blocks HIV-1 LEDGF/p75-dependent DNA integration; TR-FRET IN-LEDGF/p75 DNA integration, Eu/Cy5; inhibition, % at 3.7 µM; 370,000 tested, 0.64% active; AID 743269;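 active = inhibition above the screen-wide mean plus 3 SD, cut at about 13% in these data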;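 also: signal is the Cy5 over europium emission ratio at 671 and 618 nm; 0% = plate median of compound wells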
UHRF1 binding: blocks human UHRF1 binding to methylated DNA; 370,000 tested, 0.75% active; UHRF1 binding to methylated oligo, TR-FRET; Q96T88; inhibition, % at 4.4 µM; in the data active = inhibition above about 21%;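 also: UHRF1 SRA domain binding a hemimethylated CpG hairpin DNA probe; 0% = median of test compound wells and 100% = reference inhibitor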
Target sequence (Q96T88 whole entry, looked up, the tested form may be a part): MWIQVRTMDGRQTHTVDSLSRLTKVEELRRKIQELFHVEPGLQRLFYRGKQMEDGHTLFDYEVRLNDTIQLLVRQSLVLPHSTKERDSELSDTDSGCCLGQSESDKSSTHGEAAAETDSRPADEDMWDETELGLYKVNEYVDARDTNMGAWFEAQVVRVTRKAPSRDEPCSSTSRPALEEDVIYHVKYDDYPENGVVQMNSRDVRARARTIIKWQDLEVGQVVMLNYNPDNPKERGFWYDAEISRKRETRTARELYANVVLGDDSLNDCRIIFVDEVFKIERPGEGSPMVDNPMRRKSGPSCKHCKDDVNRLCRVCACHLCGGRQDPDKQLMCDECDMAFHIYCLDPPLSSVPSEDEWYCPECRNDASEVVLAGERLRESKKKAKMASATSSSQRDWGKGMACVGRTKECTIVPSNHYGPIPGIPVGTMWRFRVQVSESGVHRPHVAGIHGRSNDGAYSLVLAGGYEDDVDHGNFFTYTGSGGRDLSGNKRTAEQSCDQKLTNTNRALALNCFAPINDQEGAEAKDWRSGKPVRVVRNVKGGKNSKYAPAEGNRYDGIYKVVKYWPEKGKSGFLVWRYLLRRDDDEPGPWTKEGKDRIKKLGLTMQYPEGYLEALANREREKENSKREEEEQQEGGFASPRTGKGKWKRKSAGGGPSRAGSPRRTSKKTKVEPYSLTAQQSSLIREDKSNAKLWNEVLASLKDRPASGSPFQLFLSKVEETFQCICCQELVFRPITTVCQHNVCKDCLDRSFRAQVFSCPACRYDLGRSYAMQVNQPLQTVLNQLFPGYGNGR
TDP2 inh: TDP2 (human) inhibition, absorbance primary screen; O95551; recombinant TDP2, T5PNP hydrolysis, p-nitrophenol absorbance 415 nm; inhibition, % at 12.8 µM; 370,000 tested, 0.34% active; AID 720702;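 active = inhibition above the mean of all tested compounds plus 3 SD, set per campaign, cut at about 25% in these data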;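 also: 0% = DMSO with enzyme and 100% = buffer with substrate but no TDP2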
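Assay system: Recombinant human TDP2 | Quantity: 120 nM TDP2 per well | Incubation: 2 h at 37 °C | Signal: Epi absorbance | Evaluation: Percent inhibition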
MBD2 DNA inh: blocks human MBD2 binding to methylated DNA; Q9UBB5; 370,000 tested, 0.31% active; inhibition, % at 4.4 µM; TR-FRET, MBD2 binding to methylated oligonucleotide; in the data active = inhibition above about 13%
HCV core dimer: HCV core protein dimerization inhibition. inhibition, % at 5 µM. TR-FRET GST/Flag-core106 dimerization, 1536-well. 300,000 tested, 0.33% active. AID 1899;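 active = inhibition above the mean of all tested compounds plus 3 SD, set per screening campaign, cut at about 45% in these data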
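Assay system: Tagged HCV core106 pair (GST and Flag) | Buffer or medium: KF-containing HEPES buffer, pH 7.45, DTT, CHAPS, BSA | Also added: Eu donor and XL665 acceptor anti-tag antibodies | Dosing: One concentration, 5 µM, in 0.5% DMSO | Timing: 4 h at 22.5 °C | Technique: TR-FRET 671 and 617 nm emission | Repeats: Singlicate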
An asterisk follows results filed as active; x = no result shown. Compounds with a hit are over-represented: about 1.8% of the library has one in this group of screens.

SMILES | LEDGF integ inh | UHRF1 binding | TDP2 inh | MBD2 DNA inh | HCV core dimer
O=C(NC1CCCCN(Cc2ccc(Cl)cc2)C1=O)C(c1ccccc1)c1ccccc1 (configuration not stated) | -2 | 1 | -5 | 6 | x
Cc1ccc(/C=C/C2=Cc3c(sc(NC(=O)CSc4n[nH]c(N)n4)c3C#N)C(C)(C)C2)o1 | x | x | x | x | 89*
COc1ccccc1C(=O)NCC(=O)N/N=C/c1ccc([N+](=O)[O-])cc1 | 1 | 25* | 5 | -5 | -2
C=CCN1C(=O)[C@@H](CC(=O)NCc2cccs2)[C@]2(C(=O)OCC)CCCCC/C=C/12 | -1 | 1 | 6 | -2 | x
Cc1nnc2ccc(-c3ccc(NC(=O)Cc4cccs4)cc3)nn12 | 0 | -5 | 8 | -6 | 56*
C/C=C/COC(=O)c1[nH]c2c(c1C)C(=O)CC(c1ccc(N(C)C)cc1)C2 (configuration not stated) | 0 | -2 | -6 | 1 | 6
CCCc1nc2c(C)cc(Br)cn2c1Cc1ccccc1OC | 0 | 22* | -5 | 9 | x
CCOc1cc(NC(=S)NCC2CCCO2)c(OCC)cc1NC(=O)c1ccccc1C (configuration not stated) | 1 | 47* | 5 | -1 | -1
O=C(CSc1nnc(-c2ccco2)o1)c1ccc[nH]1 | 3 | 1 | 1 | 2 | 63*
COCCNC(=O)C[C@H]1CC[C@H]2[C@@H](COc3ccc(NC(=O)Nc4cccc(F)c4)cc3C(=O)N2C)O1 | 4 | 5 | 2 | 8 | x
O=C(CNCCO)N1CCc2ccccc21 | 0 | 0 | 5 | 8 | 1
Cc1[nH]n(-c2ccccc2)c(=O)c1C=NCCc1ccccc1 | -1 | -1 | -6 | -4 | -6
Cc1nnc(N2C(=O)C(=O)/C(=C(/O)c3ccc4c(c3)OCCO4)C2c2cccc([N+](=O)[O-])c2)s1 (configuration not stated) | 4 | 0 | -9 | -4 | x
O=C1c2cccc3cccc(c23)C(=O)N1CCN1CCN(C(=S)Nc2ccc(Cl)cc2)CC1 | 2 | -4 | 14 | 0 | 8
O=C(Nc1nnc(SCC(=O)N2CCOCC2)s1)C1CC(=O)N(c2ccc(F)cc2)C1 (configuration not stated) | 4 | -1 | 0 | -8 | 53*
CCOC(=O)Cc1csc(SCn2nnc3ccccc3c2=O)n1 | -9 | -2 | -10 | -2 | 2
O=C(CSc1nnc(-c2ccc(Cl)cc2)n1Cc1ccco1)c1cccs1 | 7 | 6 | -10 | 5 | 47*
CCn1c2ccccc2c2cc(NC(=O)COC(=O)c3cccc(F)c3F)ccc21 | -1 | 0 | -3 | -1 | x
COc1cc(Cl)c(CNC[C@H]2O[C@@H](n3cnc(C(N)=O)n3)[C@H](O)[C@@H]2O)c(Cl)c1O | 1 | -3 | 2 | -4 | x
O=C(NCCN1CCC(n2c(=O)[nH]c3cc(Cl)ccc32)CC1)c1ccc(F)cc1 | 4 | -1 | 1 | 2 | x
CC(C)n1nc(C(=O)Nc2nc3ccccc3[nH]2)c2ccccc2c1=O | -4 | 98* | 2 | 3 | 3
CCCCn1c(N)c(N(CCOC)C(=O)CSCc2ccccc2C)c(=O)[nH]c1=O | 7 | 33* | 8 | 13 | -1
COc1ccc(-c2nc3c(c(SCC(=O)Nc4cccc(O)c4)n2)Cc2c(CO)cnc(C)c2O3)cc1 | 14* | -1 | -10 | 1 | 71*
CCOC(=O)c1csc(NC(=O)C2CCCN(S(=O)(=O)c3ccccc3[N+](=O)[O-])C2)n1 (configuration not stated) | 2 | 2 | 10 | 1 | x
COC(=O)c1ccc2nc(-c3cccc(Br)c3)c(Cc3cccc(F)c3)n2c1 | -2 | 4 | 11 | -1 | x
SMILES | LEDGF integ inh | UHRF1 binding | TDP2 inh | MBD2 DNA inh | HCV core dimer
CCOC(=O)N1CCN(C(=O)C[C@H]2C[C@@]3(C(=O)OC)C(=C[C@H](COCc4ccccc4)O[C@@H]3C)N(Cc3ccc4c(c3)OCO4)C2=O)CC1 | 1 | -1 | -2 | 2 | x
O=C(Nc1cccc(NC(=O)c2cccs2)c1)c1ccco1 | 0 | 6 | -13 | -1 | -2
O=C(Nc1nc2ncccn2c1-c1ccc(F)c(F)c1)C1CC1 | 7 | -4 | -5 | 0 | x
CCC(Sc1nc2ncnc(N)c2[nH]1)C(=O)O (configuration not stated) | 0 | 21* | 0 | 2 | -8
CC(C)c1ccc(C(C(C(=O)c2ccccc2)N2CCOCC2)N2CCOCC2)cc1 (configuration not stated) | -1 | 47* | 6 | 5 | x
Cc1cc(SCC(=O)c2cccc([N+](=O)[O-])c2)nc(=O)[nH]1 | x | x | x | x | 71*
COC[C@H]1CCCN1c1ccc2c(c1)O[C@H]1CCN(C1)S2(=O)=O | 4 | 0 | 2 | 0 | x
CCNC(=S)NNC(=O)Cn1c(=O)c2c(ncn2CCOC)n(Cc2ccccc2)c1=O | -2 | 2 | -10 | 2 | 3
Cc1ccc(-n2nc(-c3ccco3)cc2C(=O)O)c(C)c1 | 5 | 25* | -1 | 9 | x
Clc1ccccc1Cc1noc(CN2CCN3CCCC3C2)n1 (configuration not stated) | 2 | 29* | -3 | 4 | 0
CCOC(=O)[C@@]12CCCC3=C1N(CCC3)C(=O)[C@H]2CC(=O)NCCC(C)C | -2 | -2 | 5 | 1 | x
Cc1ccc2nc(-c3ccco3)c(CC(C)(C)C)n2c1 | 10 | 23* | -6 | 0 | x
CCCc1nc2ccc(Br)cn2c1Cc1ccccc1 | 4 | 23* | -5 | 4 | x
CC(C)(C)c1ccc(-c2nnc(SCC(=O)Nc3cccc4ccccc34)n2Cc2ccco2)cc1 | 4 | -1 | -3 | -3 | x
CC(C)CNc1cccc2c1S(=O)(=O)N(Cc1cn(Cc3ccc(C(F)(F)F)cc3)nn1)Cc1ccccc1O2 | -2 | 7 | 3 | 7 | x
O=c1cc(CSc2nnnn2-c2ccccc2)nc2scc(-c3ccccc3)n12 | 3 | -4 | -4 | -6 | 60*
Cc1cc(C)cc(C(=O)OCCN(C)C2CN(Cc3cn(Cc4ccccc4F)nn3)S(=O)(=O)C2)c1 (configuration not stated) | 1 | 8 | 1 | 3 | x
N#CCC(=O)N/N=C/c1cc(-c2ccccc2)n(-c2ccc(Cl)cc2)c1-c1ccccc1 | -3 | 38* | 9 | 7 | 9
Cc1cc(-c2csc(NC(=O)c3ccc(C#N)cc3)n2)c(C)n1Cc1ccco1 | 68* | 57* | -4 | 22* | 49*
c1ccc(-c2ccc(C3=Nn4c(nnc4-c4ccccn4)SC3)cc2)cc1 | -2 | -1 | 5 | 8 | x
